# Data published in ChEMBL document CHEMBL1250544, “Diversity-oriented synthesis of cyclic acyldepsipeptides leads to the discovery of a potent antibacterial agent” (2010).
# Legend:
# Enterococcus faecalis [1] = test: Antimicrobial activity against vancomycin-resistant Enterococcus faecalis clinical isolate obtained from rectal swab after 24 hrs by broth microdilution assay
# Staphylococcus aureus [2] = test: Antimicrobial activity against methicillin-susceptible Staphylococcus aureus ATCC 3556 after 24 hrs by broth microdilution assay; assay type: functional
# In short: (§1)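 CLSI broth microdilution run in duplicate. Compounds were dissolved in DMSO and serially diluted twofold in cation-adjusted Mueller–Hinton broth (25 µg/mL calcium, 12.5 µg/mL magnesium). Inoculum was verified by colony counts on tryptic soy agar. MIC was the lowest concentration visually inhibiting >99% of colonies.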
# Enterococcus faecium = test: Antimicrobial activity against vancomycin-resistant Enterococcus faecium clinical isolate obtained from tissue after 24 hrs by broth microdilution assay; assay type: functional
# In short: (§2)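 CLSI broth microdilution in duplicate on clinical isolates from Veterans Affairs Medical Center patients. Compounds were dissolved in DMSO and serially diluted twofold in cation-adjusted Mueller–Hinton broth (25 µg/mL Ca, 12.5 µg/mL Mg). Inoculum was verified by colony counts on tryptic soy agar. MIC is the lowest concentration visually inhibiting >99%.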
# Enterococcus faecalis [3] = test: Antimicrobial activity against Enterococcus faecalis clinical isolate obtained from rectal swab after 24 hrs by broth microdilution assay; assay type: functional
# In short: as §1
# Staphylococcus aureus [4] = test: Antimicrobial activity against methicillin-resistant Staphylococcus aureus from blood after 24 hrs by broth microdilution assay; assay type: functional
# In short: as §2
# Enterococcus faecalis [5] = test: Antimicrobial activity against Enterococcus faecalis ATCC 29212 after 24 hrs by broth microdilution assay; assay type: functional; conditions: ATCC 29212, 24 h
# In short: as §1
# [6] = Staphylococcus aureus, ATCC 3556, 24 h, read-out: MIC
# [7] = Staphylococcus aureus, 24 h, read-out: MBC
smiles,measurement,setting,value
CCCC/C=C/C(=O)N[C@@H](Cc1cccc(F)c1)C(=O)N[C@@H]1COC(=O)[C@@H]2CCCN2C(=O)[C@H](C)NC(=O)[C@@H]2CCCCN2C(=O)[C@@H]2CCCN2C1=O,MBC,Enterococcus faecalis [1],0.04 µg/mL
same,MIC,Enterococcus faecalis [1],0.04 µg/mL
same,MIC,Staphylococcus aureus [2],1.25 µg/mL
same,MIC,Staphylococcus aureus [2]; [6],1.25 µg/mL
same,MBC,Enterococcus faecium,0.08 µg/mL
same,MIC,Enterococcus faecium,0.08 µg/mL
same,MBC,Enterococcus faecalis [3],0.04 µg/mL
same,MIC,Enterococcus faecalis [3],0.04 µg/mL
same,MBC,Staphylococcus aureus [4],1.25 µg/mL
same,MBC,Staphylococcus aureus [4]; [7],1.25 µg/mL
same,MBC,Enterococcus faecalis [5],1.25 µg/mL
same,MIC,Enterococcus faecalis [5],0.16 µg/mL
CCCC/C=C/C(=O)N[C@@H](Cc1cccc(F)c1)C(=O)N[C@@H]1COC(=O)[C@@H]2CCCN2C(=O)[C@H](C)NC(=O)C2(CCCC2)N(C)C(=O)[C@@H]2CCCN2C1=O,MBC,Staphylococcus aureus [4]; [7],> 312 µg/mL
CCCC/C=C/C(=O)N[C@@H](Cc1cccc(F)c1)C(=O)N[C@@H]1COC(=O)[C@@H]2CCCN2C(=O)[C@H](C)NC(=O)[C@H]2CC(C)CCN2C(=O)[C@@H]2CCCN2C1=O (some centres undefined),MIC,Staphylococcus aureus [2]; [6],> 156 µg/mL
CCCC/C=C/C(=O)N[C@@H](Cc1cccc(F)c1)C(=O)N[C@@H]1COC(=O)[C@@H]2CCCN2C(=O)[C@H](C)NC(=O)[C@@H]2CC(C)CCN2C(=O)[C@@H]2CCCN2C1=O (some centres undefined),MBC,Enterococcus faecalis [1],0.04 µg/mL
same,MIC,Enterococcus faecalis [1],0.04 µg/mL
same,MIC,Staphylococcus aureus [2]; [6],0.6 µg/mL
same,MBC,Enterococcus faecium,0.08 µg/mL
same,MIC,Enterococcus faecium,0.04 µg/mL
same,MBC,Enterococcus faecalis [3],0.04 µg/mL
same,MIC,Enterococcus faecalis [3],0.02 µg/mL
same,MBC,Enterococcus faecalis [5],0.08 µg/mL
same,MIC,Enterococcus faecalis [5],0.04 µg/mL
CCCC/C=C/C(=O)N[C@@H](Cc1cccc(F)c1)C(=O)N[C@@H]1COC(=O)[C@@H]2CCCN2C(=O)[C@H](C)NC(=O)[C@H]2CCCCN2C(=O)[C@@H]2CCCN2C1=O,MIC,Staphylococcus aureus [2]; [6],> 312 µg/mL
same,MBC,Staphylococcus aureus [4]; [7],> 312 µg/mL
CCCC/C=C/C(=O)N[C@@H](Cc1cccc(F)c1)C(=O)N[C@@H]1COC(=O)[C@@H]2CCCN2C(=O)[C@H](C)NC(=O)C2(CCCCC2)N(C)C(=O)[C@@H]2CCCN2C1=O,MBC,Staphylococcus aureus [4]; [7],> 312 µg/mL
CCCC/C=C/C(=O)N[C@@H](Cc1cccc(F)c1)C(=O)N[C@@H]1COC(=O)[C@@H]2CCCN2C(=O)[C@H](C)NC(=O)C2(CCC2)N(C)C(=O)[C@@H]2CCCN2C1=O,MIC,Staphylococcus aureus [2],>312 µg/mL
same,MIC,Staphylococcus aureus [2]; [6],312 µg/mL
same,MBC,Staphylococcus aureus [4]; [7],> 312 µg/mL
